What all share (conditions): stereoisomer not certain
One experiment concerns the target T1, UniProt L7N210.
T1 sequence (whole entry): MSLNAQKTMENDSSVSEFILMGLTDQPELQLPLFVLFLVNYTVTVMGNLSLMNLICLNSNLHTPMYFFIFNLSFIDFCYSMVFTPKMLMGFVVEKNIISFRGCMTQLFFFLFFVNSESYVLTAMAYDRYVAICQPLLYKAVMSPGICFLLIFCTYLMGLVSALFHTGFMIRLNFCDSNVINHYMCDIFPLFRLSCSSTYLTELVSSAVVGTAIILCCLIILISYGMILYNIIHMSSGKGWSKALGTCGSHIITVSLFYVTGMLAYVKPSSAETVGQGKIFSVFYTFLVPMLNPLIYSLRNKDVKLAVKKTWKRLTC
The method, boiled down: (§1)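 Whether a receptor–molecule pair is responsive (active) rests on the original authors' judgment that its measured signal was statistically different from baseline. Pairs without that judgment are non-responsive (inactive). Sources used varied assay methods, commonly transient luciferase assays in mammalian cell lines.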

The target in the next experiment is T2, UniProt Q7TQV4.
T2 sequence (whole entry): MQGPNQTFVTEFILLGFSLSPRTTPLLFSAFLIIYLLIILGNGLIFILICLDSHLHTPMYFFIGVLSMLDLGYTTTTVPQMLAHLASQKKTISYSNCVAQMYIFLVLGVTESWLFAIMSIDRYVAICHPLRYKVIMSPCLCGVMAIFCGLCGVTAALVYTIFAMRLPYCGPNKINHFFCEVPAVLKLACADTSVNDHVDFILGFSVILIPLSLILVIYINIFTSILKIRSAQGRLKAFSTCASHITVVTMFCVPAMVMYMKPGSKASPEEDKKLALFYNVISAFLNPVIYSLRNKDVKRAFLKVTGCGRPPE
The procedure, abridged: as §1

The next experiment has as its target T3, UniProt L7MU75.
T3 sequence (whole entry): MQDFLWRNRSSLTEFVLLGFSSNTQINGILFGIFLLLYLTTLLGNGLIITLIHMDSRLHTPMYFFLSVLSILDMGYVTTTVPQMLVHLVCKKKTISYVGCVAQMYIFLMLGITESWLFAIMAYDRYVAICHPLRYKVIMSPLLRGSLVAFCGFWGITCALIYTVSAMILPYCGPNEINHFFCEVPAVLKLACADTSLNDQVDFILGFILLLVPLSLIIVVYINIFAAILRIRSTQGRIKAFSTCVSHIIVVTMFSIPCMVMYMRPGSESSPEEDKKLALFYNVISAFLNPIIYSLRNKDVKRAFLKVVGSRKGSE
The method, boiled down: as §1

In a further experiment the target is T4, UniProt Q3KPB0.
T4 sequence (whole entry): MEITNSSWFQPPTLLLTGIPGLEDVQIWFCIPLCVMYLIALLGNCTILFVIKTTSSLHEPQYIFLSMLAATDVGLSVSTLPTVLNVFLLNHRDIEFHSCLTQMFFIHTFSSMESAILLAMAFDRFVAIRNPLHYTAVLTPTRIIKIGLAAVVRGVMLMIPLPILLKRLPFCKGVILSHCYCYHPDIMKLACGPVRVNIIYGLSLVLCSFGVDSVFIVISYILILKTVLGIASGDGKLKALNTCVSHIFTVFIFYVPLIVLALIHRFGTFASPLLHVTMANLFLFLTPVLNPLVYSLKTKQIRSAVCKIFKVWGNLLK
The procedure, abridged:
as §1

The next experiment deals with T5, UniProt Q3U0P3.
T5 sequence (whole entry): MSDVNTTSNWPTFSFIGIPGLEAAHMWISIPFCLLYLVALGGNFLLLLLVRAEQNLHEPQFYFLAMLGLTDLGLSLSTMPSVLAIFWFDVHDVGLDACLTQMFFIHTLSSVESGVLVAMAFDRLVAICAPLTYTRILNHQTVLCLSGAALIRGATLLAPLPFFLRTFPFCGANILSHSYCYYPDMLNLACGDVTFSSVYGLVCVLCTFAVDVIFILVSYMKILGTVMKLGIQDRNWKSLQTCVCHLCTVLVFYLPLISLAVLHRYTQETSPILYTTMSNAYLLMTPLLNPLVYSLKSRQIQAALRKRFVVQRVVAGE
The method, boiled down:
as §1

The target in a further experiment is T6, UniProt Q7TQU8.
T6 sequence (whole entry): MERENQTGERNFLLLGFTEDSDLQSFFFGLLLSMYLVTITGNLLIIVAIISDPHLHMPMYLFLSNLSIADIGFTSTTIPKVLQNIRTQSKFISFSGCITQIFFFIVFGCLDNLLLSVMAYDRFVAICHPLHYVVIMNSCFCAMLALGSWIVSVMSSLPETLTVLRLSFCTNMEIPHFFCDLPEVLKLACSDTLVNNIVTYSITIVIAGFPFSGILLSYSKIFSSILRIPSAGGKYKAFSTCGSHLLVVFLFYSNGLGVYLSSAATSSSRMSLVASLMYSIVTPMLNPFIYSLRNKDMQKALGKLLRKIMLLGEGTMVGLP
The procedure, abridged: as §1

The target in another experiment is T7, UniProt L7N0P5.
T7 sequence (whole entry): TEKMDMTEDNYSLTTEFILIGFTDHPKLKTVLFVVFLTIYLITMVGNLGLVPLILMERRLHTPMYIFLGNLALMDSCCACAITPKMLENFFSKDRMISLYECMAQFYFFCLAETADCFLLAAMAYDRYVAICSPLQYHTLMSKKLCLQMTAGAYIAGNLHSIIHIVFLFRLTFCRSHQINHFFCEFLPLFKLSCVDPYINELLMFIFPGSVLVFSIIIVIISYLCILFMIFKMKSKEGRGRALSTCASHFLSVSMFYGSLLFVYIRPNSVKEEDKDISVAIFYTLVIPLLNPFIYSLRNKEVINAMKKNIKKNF
The method, boiled down: as §1

Another experiment has as its target UniProt L7N1Y8. The method, boiled down: as §1

Consider 14 molecules from the M2OR odorant receptor database.

Each structure is given as a SMILES string.
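Also: active if original authors judged signal statistically different from baseline.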

Chain of UniProt L7N1Y8 (L7N1Y8 as listed by the source): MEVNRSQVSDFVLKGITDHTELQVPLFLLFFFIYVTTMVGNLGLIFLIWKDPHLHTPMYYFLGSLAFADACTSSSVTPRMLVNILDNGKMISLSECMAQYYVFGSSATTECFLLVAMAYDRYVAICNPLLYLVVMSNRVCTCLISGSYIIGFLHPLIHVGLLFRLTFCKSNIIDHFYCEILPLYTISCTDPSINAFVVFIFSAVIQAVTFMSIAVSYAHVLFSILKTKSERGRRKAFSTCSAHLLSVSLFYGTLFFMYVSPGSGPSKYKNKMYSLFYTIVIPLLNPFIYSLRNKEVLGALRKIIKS

Take `CCCCCCCC(=O)[O-].[H+]`: the “odorant receptor agonist call” value with UniProt L7N210 and with UniProt Q7TQV4 was “inactive” each time.

With `CCC(=O)C(=O)CC`, the “odorant receptor agonist call” value in the experiment with UniProt L7MU75, with UniProt L7N210, in the experiment with UniProt Q3KPB0, with UniProt Q3U0P3, in the experiment with UniProt Q7TQU8 and with UniProt Q7TQV4 was “inactive” each time.

On to `C=Cc1cnccn1`, for which the “odorant receptor agonist call” value with UniProt L7N0P5 was “active”.

Regarding `C=CCOC(=O)CCCCCC`, the “odorant receptor agonist call” value with UniProt L7MU75, in the experiment with UniProt L7N210, in the experiment with UniProt Q3KPB0, with UniProt Q3U0P3, with UniProt Q7TQU8 and with UniProt Q7TQV4 was “inactive” in each case.

Regarding `O=C1CCOc2ccccc21`, the “odorant receptor agonist call” value with UniProt L7N1Y8 and with UniProt L7N210 was “active” throughout. In addition, the “odorant receptor agonist call” value in the experiment with UniProt Q3KPB0, with UniProt Q3U0P3, in the experiment with UniProt Q7TQU8 and in the experiment with UniProt Q7TQV4 was “inactive” throughout.

Turning to `CCCCC(=O)O`, the “odorant receptor agonist call” value with UniProt L7MU75, with UniProt L7N210, with UniProt Q3KPB0, with UniProt Q3U0P3, with UniProt Q7TQU8 and with UniProt Q7TQV4 was “inactive” in each case.

Regarding `CC1=NC(C)C(C)S1` (centres undefined), the “odorant receptor agonist call” value in the experiment with UniProt L7N0P5 was “active”.

On to `Cc1cnc(C)c(C)n1`, for which the “odorant receptor agonist call” value with UniProt L7N0P5 is “active”.

On to `CCCC(=O)C(C)=O`, for which the “odorant receptor agonist call” value with UniProt L7MU75, in the experiment with UniProt L7N210, with UniProt Q3KPB0, with UniProt Q3U0P3, with UniProt Q7TQU8 and with UniProt Q7TQV4 was “inactive” each time.

On to `O=C1Cc2ccccc2O1`, for which the “odorant receptor agonist call” value with UniProt L7N210, with UniProt Q3KPB0, in the experiment with UniProt Q3U0P3 and with UniProt Q7TQU8 was “inactive” throughout. The “odorant receptor agonist call” value with UniProt Q7TQV4 is “active”.

Consider `CCc1cnc(C)c(C)n1`, for which the “odorant receptor agonist call” value with UniProt L7N0P5 was “inactive”.

As to `COc1nccnc1CC(C)C`, the “odorant receptor agonist call” value in the experiment with UniProt L7N0P5 was “active”.

Regarding `CC(=O)OCC=C(C)C`, the “odorant receptor agonist call” value in the experiment with UniProt L7MU75, in the experiment with UniProt L7N210, with UniProt Q3KPB0, with UniProt Q3U0P3 and with UniProt Q7TQU8 was “inactive” throughout. Also, the “odorant receptor agonist call” value with UniProt Q7TQV4 is “active”.

Take `COC1=C(C)OC(C)C1=O` (centres undefined): the “odorant receptor agonist call” value in the experiment with UniProt L7N0P5 is “inactive”.
